Series [1] in a line: Antiproliferative activity against human RPMI18226 cells after 72 hrs by MTS/PMS proliferation assay. To be noted: RPMI18226, 72 h. The class given is functional, cell-based. The essentials:
(§1)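 Cells kept in RPMI1640 (RPMI 8226) or DMEM (MDA-MB-231) with nonessential amino acids, 2 mM L-glutamine, penicillin/streptomycin and 10% FBS at 37°C, 5% CO2. Seeded at 2000/well, attached overnight, then given compound across a concentration range in 1% DMSO final for 72 h. Viable cells read by MTS/PMS. 1% DMSO wells set as 100%. IC50 from separate triplicate experiments.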

The target in series [2] is Endoplasmin (Homo sapiens) (UniProt P14625). Nature of the series: Inhibition of Gpr94 in human MDA-MB-231 cells assessed as decrease in IGF-II secretion at 1 to 10 uM by Western blot analysis. The class given is cell-based. The essentials: (§2)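 Cells plated in 6-well plates and exposed 24 h to high and low compound concentrations, 15 μM radicicol, or DMSO only (0.25% DMSO final). Lysed in MPER with protease inhibitors on ice and clarified at 4°C. Protein measured by BCA. 20 μg per lane run reducing on SDS-PAGE, blotted to PVDF and probed with specific antibodies, HRP secondary, chemiluminescence. For IGF-II, medium volumes normalized to equal actin were blotted.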
Endoplasmin (Homo sapiens), sequence (P14625 whole entry): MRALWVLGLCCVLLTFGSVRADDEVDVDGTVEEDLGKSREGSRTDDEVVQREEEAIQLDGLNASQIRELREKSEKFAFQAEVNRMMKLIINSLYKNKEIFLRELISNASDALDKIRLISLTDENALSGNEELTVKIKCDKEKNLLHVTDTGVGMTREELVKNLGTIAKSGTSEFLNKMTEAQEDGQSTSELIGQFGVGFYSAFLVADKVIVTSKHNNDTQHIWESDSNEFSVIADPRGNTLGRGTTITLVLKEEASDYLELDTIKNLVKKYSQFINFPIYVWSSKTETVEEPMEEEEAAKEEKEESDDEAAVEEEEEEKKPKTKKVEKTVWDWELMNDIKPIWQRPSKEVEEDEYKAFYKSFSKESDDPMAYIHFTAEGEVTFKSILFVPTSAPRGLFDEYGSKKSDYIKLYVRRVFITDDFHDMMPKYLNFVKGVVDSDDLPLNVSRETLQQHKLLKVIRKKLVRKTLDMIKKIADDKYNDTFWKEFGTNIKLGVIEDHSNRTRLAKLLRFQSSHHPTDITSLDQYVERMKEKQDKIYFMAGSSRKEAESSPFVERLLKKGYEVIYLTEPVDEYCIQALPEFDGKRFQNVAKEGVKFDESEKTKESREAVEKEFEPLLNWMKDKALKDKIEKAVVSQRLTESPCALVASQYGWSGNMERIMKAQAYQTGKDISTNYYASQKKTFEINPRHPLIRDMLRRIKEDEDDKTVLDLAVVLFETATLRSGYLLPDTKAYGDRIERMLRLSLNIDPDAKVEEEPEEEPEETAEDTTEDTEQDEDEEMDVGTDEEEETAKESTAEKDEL

Series [3] deals with MDA-MB-231. Nature of the series: Cytotoxicity against human MDA-MB-231 cells at 2.5 to 25 uM after 24 hrs. The class given is cell-based. To be noted: mda-mb-231, 24 h.
For series [4], the target named is Heat shock protein HSP 90-alpha (Homo sapiens) (UniProt P07900). Nature of the series: Inhibition of Hsp90alpha in human RPMI18226 cells assessed as Akt degradation at 0.5 to 5 fold antiproliferative IC50 concentration by Western blot analysis. The class given is cell-based. Summed up:
as §2
Background: In western blotting, separated proteins are transferred to a membrane and probed.

In series [5] the test system is MDA-MB-231. Nature of the series: Antiproliferative activity against human MDA-MB-231 cells after 72 hrs by MTS/PMS proliferation assay. Particulars: MDA-MB-231, 72 h. The class given is functional, cell-based. The essentials: as §1
Series [6] has as its target Heat shock protein HSP 90-alpha (Homo sapiens) (UniProt P07900). The series can be described thus: Inhibition of Hsp90alpha in human MDA-MB-231 cells assessed as cyclin D1 degradation at 60 uM by Western blot analysis. The class given is cell-based. Summed up: as §2
In series [7] the test system is MDA-MB-231. Nature of the series: Inhibition of cell migration in human MDA-MB-231 cells assessed as reduction of cell migrated into scratched area after 16 to 24 hrs by wound healing assay. The class given is functional, cell-based. Summed up: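 Cells seeded at 200000/well and grown 24 h to a confluent monolayer at 37°C, 5% CO2. Each well scratched with a sterile pipet tip and photographed at 0 h. Compound added at 2.5 up to 25 μM (0.25% DMSO final). Migration into the wound photographed at 16 and 24 h. Quadruplicate wells on two different days.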

Series [8] has as its target Endoplasmin (Homo sapiens) (UniProt P14625). The series can be described thus: Binding affinity to Gpr94 in human RPMI18226 cells using 9G10 antibody by immunoblotting analysis. The class given is cell-based. The essentials: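 Radicicol 15 μM was the positive control and DMSO the negative control. Detergent lysates pulled down with conformation-specific anti-Grp94 antibody 9G10 on protein G magnetic beads, then immunoblotted for Grp94.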

Series [9] shares this target. The series can be described thus: Inhibition of Gpr94 in human RPMI18226 cells assessed as decrease in IGF-II secretion at 0.25 to 2 fold antiproliferative IC50 concentration by Western blot analysis. The class given is cell-based. The essentials:
as §2

Series [10] addresses Heat shock protein HSP 90-alpha (Homo sapiens) (UniProt P07900). Nature of the series: Inhibition of Hsp90alpha in human RPMI18226 cells assessed as cyclin D1 degradation at 0.5 to 5 fold antiproliferative IC50 concentration by Western blot analysis. The class given is cell-based. The essentials:
as §2

Series [11] has as its target Endoplasmin (Homo sapiens) (UniProt P14625). The series can be described thus: Binding affinity to Gpr94 in human MDA-MB-231 cells assessed as conformational change using 9G10 antibody by immunoblotting analysis. The class given is cell-based. The essentials: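 MDA-MB-231 cells treated overnight at 10 μM (high) or 1 μM (low). Radicicol 15 μM was the positive control and DMSO the negative control. Detergent lysates immunoprecipitated with the conformation-specific anti-Grp94 antibody 9G10, which recognizes only open, unliganded Grp94, on protein G magnetic beads. Precipitates immunoblotted for Grp94.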

Series [12] deals with Heat shock protein HSP 90-alpha (Homo sapiens) (UniProt P07900). The series can be described thus: Inhibition of Hsp90alpha in human MDA-MB-231 cells assessed as Akt degradation at 60 uM by Western blot analysis. The class given is cell-based. Summed up:
as §2

For series [13], the target named is Endoplasmin (Homo sapiens) (UniProt P14625). Nature of the series: Inhibition of recombinant Grp94 (unknown origin) assessed as tracer bound at 25 uM after 24 hrs by fluorescence polarization assay relative to control. More on the design: scale not given: the % may be the effect or the level left. Summed up: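 Single-point screen at 25 μM. Recombinant cGrp94 (10 nM) and FITC-geldanamycin tracer (6 nM) incubated 24 h at 4°C with rocking in HEPES pH 7.3 buffer containing molybdate, DTT, NP-40 and BGG (1% DMSO). Polarization read at 485/528 nm. Percent tracer bound scaled between DMSO mP (100%) and free tracer mP (0%). Geldanamycin 50 nM was the positive control. Triplicate.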
For orientation: In fluorescence polarisation assays a small probe gives low polarisation when free and higher when bound to something large.

Series [14] addresses Heat shock protein HSP 90-alpha (Homo sapiens) (UniProt P07900). Nature of the series: Inhibition of Hsp90alpha in human MDA-MB-231 cells assessed as cyclin D1 degradation at 80 uM by Western blot analysis. The class given is cell-based. Summed up:
as §2

Series [15] shares this target. Nature of the series: Inhibition of Hsp90alpha in human RPMI18226 cells assessed as cyclin D1 degradation at 5 fold antiproliferative IC50 concentration by Western blot analysis. The class given is cell-based. The essentials:
as §2

Series [16] has the same target. The series can be described thus: Inhibition of Hsp90alpha in human RPMI18226 cells assessed as Akt degradation at 5 fold antiproliferative IC50 concentration by Western blot analysis. The class given is cell-based. Summed up:
as §2

Series [17] has the same target. The series can be described thus: Inhibition of Hsp90alpha in human MDA-MB-231 cells assessed as Akt degradation at 80 uM by Western blot analysis. The class given is cell-based. The essentials:
as §2

SMILES strings stand for the structures. Activity calls are given as the source filed them. No cut-off for these calls is given here.

By IC50 is commonly meant the point on the concentration scale where inhibition reaches its midpoint. Turning to `COC(=O)c1c(O)cc(O)c(Cl)c1CCC(=O)Nc1ccccn1`, the IC50 amounted to 9.12 µM in series [1] and 12 µM in the series on MDA-MB-231 [5]. Also, the inhibition result in series [2] and in series [9] was “Active” in each case. In addition, the Activity entry with MDA-MB-231 [3] is “Non-toxic”; in series [8], “Dose-dependent effect”; in series [11], “Dose-dependent effect”; in series [13], 1%. The inhibition entry in [4], in [6], in [10] and in series [12] was “inactive” throughout. Further, the inhibition entry with MDA-MB-231 [7] is “Dose-dependent effect”.

Regarding `COC(=O)c1c(O)cc(O)c(Cl)c1CCC(=O)Nc1nccs1`, the inhibition entry in series [14], in [2], in series [15], in series [9], in series [16] and in series [17] was “Active” throughout. Further, the results for the IC50 (in series [1]; in the series on MDA-MB-231 [5]) were 7.83 µM and 16 µM, respectively. Further, the Activity entry in the series on MDA-MB-231 [3] was “Non-toxic”; in [8] it was “Dose-dependent effect”; in series [11], “Dose-dependent effect”; in series [13] it was 6.6%. Moreover, in the series with MDA-MB-231 [7], the inhibition entry is “Dose-dependent effect”.

The record behind these values is ChEMBL document CHEMBL3352107, “Development of radamide analogs as Grp94 inhibitors” (Bioorg Med Chem, 2014).
